{"data": "Measurements pooled from the literature", "organism": "Acinetobacter baumannii", "read-out": "microbial growth"}
{"SMILES": "CC1(C)S[C@@H]2[C@H](NC(=O)[C@H](N)c3ccccc3)C(=O)N2[C@H]1C(=O)O", "assay": "broth dilution", "system": "ATCCBAA1605", "MIC": "> 64 mg/L"}
{"SMILES": "Nc1nc(-c2ccc3nc(-c4cc(C(F)(F)F)cc(C(F)(F)F)c4)[nH]c3c2)c[nH]1", "assay": "broth dilution", "system": "AB5075", "MIC": "50 µM"}
{"SMILES": "C[C@@H](O)[C@H]1C(=O)N2C(C(=O)O)=C(S[C@@H]3CN[C@H](C(=O)N(C)C)C3)[C@H](C)[C@H]12", "assay": "broth dilution", "system": "ATCC19606", "MIC": "0.5 mg/L"}
{"SMILES": "N[C@@H](Cc1c[nH]c2ccc(Cl)cc12)C(=O)O", "system": "ATCC17978", "setting": "18 h", "MIC": "> 200 µM"}
{"SMILES": "CCCCCCC#Cc1cncc(-c2nnc(SCc3cc([N+](=O)[O-])cc([N+](=O)[O-])c3)n2C2CCNCC2)c1", "assay": "broth dilution", "system": "ATCC17978", "MIC": "64 mg/L"}
{"SMILES": "[H]/N=C(\\N/C(=N/[H])NCCCCCCNC(=N)NC(=N)Nc1ccc(Cl)cc1)Nc1ccc(Cl)cc1", "system": "ATCC17978", "MIC": "8 µM"}
{"SMILES": "CCCCCCC#Cc1cncc(-c2nnc(SCc3cc([N+](=O)[O-])cc([N+](=O)[O-])c3)n2CCOC2OC(CN)C(O)C2O)c1 (stereo not shown)", "assay": "broth dilution", "system": "ATCC17978", "MIC": "64 mg/L"}
{"SMILES": "CCCCCCCCN=c1ccn(CCCCCCCCCCn2ccc(=NCCCCCCCC)cc2)cc1", "system": "ATCC17978", "MIC": "1 µM"}
{"SMILES": "CCCCCCC#Cc1cncc(-c2nnc(SCc3ccc([N+](=O)[O-])o3)n2CCCN)c1", "assay": "broth dilution", "system": "ATCC17978", "MIC": "32 mg/L"}
{"SMILES": "CNC(C)C1CCC(N)C(OC2C(N)CC(N)C(OC3OCC(C)(O)C(NC)C3O)C2O)O1 (stereo not shown)", "assay": "broth dilution", "system": "ATCCBAA1605", "MIC": "> 64 mg/L"}
